Measured values of several laboratories.
Lines come from different studies, so protocols differ.

| Compound | cell line | test | conditions | quantity | value |
| --- | --- | --- | --- | --- | --- |
| C=CC(=O)c1cccnc1Nc1cccc(C(F)(F)F)c1 | NCI-H226 | cell growth or viability, CCK-8 | 72 h | GI50 | 29.1 µM |
| CN(C)C(=O)c1cc2cnc(Nc3ccc(N4CCNCC4)cn3)nc2n1C1CCCC1 | human Neutrophil | superoxide release, inhibitor |  | IC50 | 0.83 µM |
| C=C(F)C(=O)N1CCN(c2nc(OC[C@@H]3CCCN3C)nc3c2CCN(c2cccc4cccc(Cl)c24)C3)C[C@@H]1CC#N | SNU1 | cell growth or viability, ATP luminescence | 3D culture | IC50 | > 1 µM |
| C=CC(=O)NC1CCN(c2ncc3ncnc(Nc4ccc(Oc5ccc6c(c5)ncn6C)c(C)c4)c3n2)CC1 | ABC-1 | cell growth or viability |  | EC50 | 0.964 µM |
| CC(C)c1ccccc1[C@@H]1CCCN1C1CC2(CCN(c3ccc(C(=O)NS(=O)(=O)c4ccc(NC[C@H]5CC[C@](C)(O)CC5)c([N+](=O)[O-])c4)c(Oc4cnc5[nH]ccc5c4)c3)CC2)C1 | SU-DHL-8 | cell growth or viability, ATP luminescence | 48 h | IC50 | 4.45 µM |
| O=C(O)c1ccccc1Nc1cccc(C(F)(F)F)c1 | NCI-H226 | cell growth or viability, CCK-8 | 72 h | GI50 | > 40 µM |
| O=C(O)c1ccc2c(c1)nc(Nc1cccc(Cl)c1)c1ccncc12 | NCI-H226 | cell growth or viability, crystal violet | 48 h | IC50 | 5.8 µM |
| C=CC(=O)c1cccnc1Nc1cc(C(F)(F)F)ccc1OC | NCI-H226 | cell growth or viability, CCK-8 | 72 h | GI50 | 16.2 µM |
| O=C(NO)c1ccc(CNc2nc3cccc(-c4ccc5c(c4)OCO5)n3n2)cc1 | NCI-H226 | cell growth or viability, SRB |  | GI50 | 0.58 µM |
